Results published in BindingDB's records for doi:10.1021/jm00089a014 (Genentech, 1992).
*1 amine or outer side, *2 acyl side, *3 side chain or, on linkers, in order; H or OH if unused. Where a SMILES comes first, the peptide text is derived from it. Bridges are numbered along the chain shown (N, C = ends). [ ]: non-standard residue; d: D form. Cys(O)(CH2CO) = O=C([C@H](C[S+]([O-])CC(=O)[*:3])N[*:1])[*:2]

Biological target: Integrin alpha-IIb/beta-3 (Homo sapiens, UniProt P08514+P05106)
Test: Inhibition of ADP-induced platelet aggregation in human platelet-rich plasma
In short: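 Human blood drawn into 3.8% sodium citrate (9:1); PRP from 180g spin, 12 min, 22 °C; count adjusted to 3 × 10^8/mL with PPP. PRP preincubated with test sample 5 min at 37 °C in aggregometer, then ADP 17.2 µM final. Inhibition from transmittance change at 5 min versus no-sample maximum; 12-14 concentrations over ~200-fold range; IC50 by four-parameter fit; n ≥ 3.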

Integrin alpha-IIb/beta-3, sequence (P05106 27-788 limits assumed): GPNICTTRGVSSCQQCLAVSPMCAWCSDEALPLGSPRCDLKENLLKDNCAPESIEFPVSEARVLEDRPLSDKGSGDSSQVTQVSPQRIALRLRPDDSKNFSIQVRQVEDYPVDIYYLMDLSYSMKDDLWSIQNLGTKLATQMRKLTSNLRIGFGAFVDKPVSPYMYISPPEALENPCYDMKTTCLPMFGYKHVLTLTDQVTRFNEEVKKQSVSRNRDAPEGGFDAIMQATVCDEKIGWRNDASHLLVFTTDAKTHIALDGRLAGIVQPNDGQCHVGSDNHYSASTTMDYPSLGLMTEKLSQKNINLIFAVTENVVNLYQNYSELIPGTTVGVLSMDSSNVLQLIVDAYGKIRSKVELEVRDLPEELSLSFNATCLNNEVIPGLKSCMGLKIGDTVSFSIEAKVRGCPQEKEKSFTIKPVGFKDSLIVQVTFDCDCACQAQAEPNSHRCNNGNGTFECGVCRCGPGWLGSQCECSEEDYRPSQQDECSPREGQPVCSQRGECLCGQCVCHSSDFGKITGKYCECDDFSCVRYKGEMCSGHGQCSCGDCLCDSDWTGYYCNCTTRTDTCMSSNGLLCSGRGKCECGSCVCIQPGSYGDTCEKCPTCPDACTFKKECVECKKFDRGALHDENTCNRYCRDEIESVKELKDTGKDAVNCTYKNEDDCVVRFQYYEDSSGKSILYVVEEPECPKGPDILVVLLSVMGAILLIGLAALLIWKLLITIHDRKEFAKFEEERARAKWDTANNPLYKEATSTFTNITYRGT
Integrin alpha-IIb/beta-3, sequence (P08514 32-887 limits assumed): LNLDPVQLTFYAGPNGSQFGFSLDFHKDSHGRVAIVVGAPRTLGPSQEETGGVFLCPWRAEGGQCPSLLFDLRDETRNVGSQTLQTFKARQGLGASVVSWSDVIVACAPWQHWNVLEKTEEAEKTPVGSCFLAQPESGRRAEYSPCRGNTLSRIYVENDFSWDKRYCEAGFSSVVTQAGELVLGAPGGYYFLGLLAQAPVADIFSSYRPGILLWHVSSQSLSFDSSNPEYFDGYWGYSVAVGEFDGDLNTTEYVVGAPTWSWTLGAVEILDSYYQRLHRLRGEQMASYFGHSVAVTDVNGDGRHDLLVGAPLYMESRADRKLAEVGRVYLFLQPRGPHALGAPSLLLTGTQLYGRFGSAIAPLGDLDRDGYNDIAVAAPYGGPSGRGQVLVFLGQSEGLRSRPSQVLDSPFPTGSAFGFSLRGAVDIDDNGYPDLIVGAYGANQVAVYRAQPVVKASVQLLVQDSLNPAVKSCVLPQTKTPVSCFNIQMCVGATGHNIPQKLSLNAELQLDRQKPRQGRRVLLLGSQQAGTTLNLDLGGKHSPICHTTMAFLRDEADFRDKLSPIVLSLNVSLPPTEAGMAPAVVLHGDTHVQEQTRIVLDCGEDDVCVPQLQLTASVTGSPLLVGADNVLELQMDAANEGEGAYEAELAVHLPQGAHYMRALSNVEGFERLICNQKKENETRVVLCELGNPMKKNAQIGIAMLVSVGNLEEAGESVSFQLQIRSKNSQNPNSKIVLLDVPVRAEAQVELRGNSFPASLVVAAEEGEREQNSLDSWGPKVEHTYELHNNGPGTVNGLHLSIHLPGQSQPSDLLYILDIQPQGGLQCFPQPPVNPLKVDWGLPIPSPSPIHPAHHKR
Integrin alpha-IIb/beta-3, sequence (P08514 891-1039 limits assumed): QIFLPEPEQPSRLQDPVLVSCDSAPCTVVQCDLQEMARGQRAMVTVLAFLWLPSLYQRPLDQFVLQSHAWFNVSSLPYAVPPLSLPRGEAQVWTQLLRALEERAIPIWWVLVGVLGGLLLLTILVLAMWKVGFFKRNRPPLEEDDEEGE

| Structure (SMILES) | IC50 [nM] |
| --- | --- |
| N=C(N)NCCC[C@@H]1NC(=O)CNC(=O)C(c2ccc(C(F)(F)F)cc2)SC[C@@H](C(=O)O)NC(=O)[C@H](CC(=O)O)NC(=O)CNC1=O (some centres not stated) | 900 |
| N=C(N)NCCC[C@H](N)C(=O)NCC(=O)N[C@@H](CC(=O)O)C(=O)N[C@@H](Cc1ccc(O)cc1)C(=O)O (H-RGDY-OH) | 94000 |
| N=C(N)NCCC[C@H](NC(=O)CN)C(=O)NCC(=O)N[C@@H](CC(=O)O)C(=O)N[C@@H](Cc1ccc(O)cc1)C(=O)O (H-GRGDY-OH) | 170000 |
| CC(C)[C@H](NC(=O)[C@H](CC(=O)O)NC(=O)CNC(=O)[C@H](CCCNC(=N)N)NC(=O)CN)C(=O)O (H-GRGDV-OH) | 75000 |
| N=C(N)NCCC[C@@H]1NC(=O)[C@H](CO)NC(=O)C[S+]([O-])C[C@@H](C(=O)O)NC(=O)[C@H](CC(=O)O)NC(=O)CNC1=O (some centres not stated) (SRGD[Cys(O)(CH2CO)]-OH; lactam N-5) | 490 |

Other lines, results leading:

| IC50 [nM] | Structure (SMILES) |
| --- | --- |
| 700 | N=C(N)NCCC[C@@H]1NC(=O)[C@H](Cc2ccc(O)cc2)NC(=O)CSC[C@@H](C(N)=O)NC(=O)[C@H](CC(=O)O)NC(=O)CNC1=O ({CH2CO}-YRGDC-NH2; thioether N-5) |
| 80 | CC(C)[C@@H]1NC(=O)CSC[C@@H](C(=O)O)NC(=O)[C@H](CC(=O)O)NC(=O)CNC(=O)[C@H](CCCNC(=N)N)NC1=O |
| 460 | N=C(N)NCCC[C@@H]1NC(=O)[C@H](Cc2c[nH]c3ccccc23)NC(=O)CSC[C@@H](C(=O)O)NC(=O)[C@H](CC(=O)O)NC(=O)CNC1=O |
| 7000 | N=C(N)NCCC[C@@H]1NC(=O)CNC(=O)[C@@H](Cc2ccccc2)SC[C@@H](C(=O)O)NC(=O)[C@H](CC(=O)O)NC(=O)CNC1=O |
| 2230 | N=C(N)NCCC[C@@H]1NC(=O)[C@H](Cc2ccccc2)NC(=O)C[S+]([O-])C[C@@H](C(=O)O)NC(=O)[C@H](CC(=O)O)NC(=O)CNC1=O (some centres not stated) |
| 4000 | C[C@H]1NC(=O)CSC[C@@H](C(=O)O)NC(=O)[C@H](CC(=O)O)NC(=O)CNC(=O)[C@H](CCCNC(=N)N)NC1=O ({CH2CO}-[dA]RGDC-OH; thioether N-5) |
| 440 | N=C(N)NCCC[C@@H]1NC(=O)[C@@H](Cc2ccccc2)NC(=O)C[S+]([O-])C[C@@H](C(=O)O)NC(=O)[C@H](CC(=O)O)NC(=O)CNC1=O (some centres not stated) |
